Reference: ChEMBL document CHEMBL4819017 (Eur J Med Chem, 2021)

Key:
SK-OV-3 = assay: Growth inhibition of human SK-OV-3 cells harboring mutated p110alpha measured after 72 hrs by Cell titre Glo-luminiscence cell viability assay; type: functional
Procedure, shortened: (§1)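 Cells harvested just before confluency and seeded at 4,000 cells/well, then left 24 h before dosing. Serial dilutions from 10 mM DMSO stocks, final DMSO ≤0.5%, each concentration in duplicate.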

[1] = target: PI3-kinase p110-alpha/p85-alpha (Homo sapiens, UniProt P42336); assay: Inhibition of human p110alpha/p85alpha using PIP2 as substrate in presence of ATP measured by HTRF assay; type: protein-complex assay
PI3-kinase p110-alpha/p85-alpha (Homo sapiens, UniProt P42336), sequence (P27986 whole entry): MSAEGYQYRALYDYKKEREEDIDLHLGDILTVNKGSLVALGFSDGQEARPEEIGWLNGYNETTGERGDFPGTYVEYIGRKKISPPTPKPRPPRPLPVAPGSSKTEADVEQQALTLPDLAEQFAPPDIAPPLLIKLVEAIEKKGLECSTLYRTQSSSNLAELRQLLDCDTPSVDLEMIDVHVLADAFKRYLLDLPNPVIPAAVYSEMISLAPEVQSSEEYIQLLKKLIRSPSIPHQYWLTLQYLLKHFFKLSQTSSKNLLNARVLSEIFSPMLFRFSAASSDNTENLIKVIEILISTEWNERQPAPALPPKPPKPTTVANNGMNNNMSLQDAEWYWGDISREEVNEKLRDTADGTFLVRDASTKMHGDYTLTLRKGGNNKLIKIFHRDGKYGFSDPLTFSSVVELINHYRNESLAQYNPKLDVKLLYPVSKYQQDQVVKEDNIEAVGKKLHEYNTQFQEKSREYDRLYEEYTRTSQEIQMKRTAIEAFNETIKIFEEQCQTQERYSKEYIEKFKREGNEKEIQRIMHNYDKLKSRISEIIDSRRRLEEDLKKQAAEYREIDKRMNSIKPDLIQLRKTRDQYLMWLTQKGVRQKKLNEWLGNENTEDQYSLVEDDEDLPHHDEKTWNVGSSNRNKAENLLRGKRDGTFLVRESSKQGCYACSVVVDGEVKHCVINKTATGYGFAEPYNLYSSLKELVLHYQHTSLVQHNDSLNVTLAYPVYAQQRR
PI3-kinase p110-alpha/p85-alpha (Homo sapiens, UniProt P42336), sequence (P42336 whole entry): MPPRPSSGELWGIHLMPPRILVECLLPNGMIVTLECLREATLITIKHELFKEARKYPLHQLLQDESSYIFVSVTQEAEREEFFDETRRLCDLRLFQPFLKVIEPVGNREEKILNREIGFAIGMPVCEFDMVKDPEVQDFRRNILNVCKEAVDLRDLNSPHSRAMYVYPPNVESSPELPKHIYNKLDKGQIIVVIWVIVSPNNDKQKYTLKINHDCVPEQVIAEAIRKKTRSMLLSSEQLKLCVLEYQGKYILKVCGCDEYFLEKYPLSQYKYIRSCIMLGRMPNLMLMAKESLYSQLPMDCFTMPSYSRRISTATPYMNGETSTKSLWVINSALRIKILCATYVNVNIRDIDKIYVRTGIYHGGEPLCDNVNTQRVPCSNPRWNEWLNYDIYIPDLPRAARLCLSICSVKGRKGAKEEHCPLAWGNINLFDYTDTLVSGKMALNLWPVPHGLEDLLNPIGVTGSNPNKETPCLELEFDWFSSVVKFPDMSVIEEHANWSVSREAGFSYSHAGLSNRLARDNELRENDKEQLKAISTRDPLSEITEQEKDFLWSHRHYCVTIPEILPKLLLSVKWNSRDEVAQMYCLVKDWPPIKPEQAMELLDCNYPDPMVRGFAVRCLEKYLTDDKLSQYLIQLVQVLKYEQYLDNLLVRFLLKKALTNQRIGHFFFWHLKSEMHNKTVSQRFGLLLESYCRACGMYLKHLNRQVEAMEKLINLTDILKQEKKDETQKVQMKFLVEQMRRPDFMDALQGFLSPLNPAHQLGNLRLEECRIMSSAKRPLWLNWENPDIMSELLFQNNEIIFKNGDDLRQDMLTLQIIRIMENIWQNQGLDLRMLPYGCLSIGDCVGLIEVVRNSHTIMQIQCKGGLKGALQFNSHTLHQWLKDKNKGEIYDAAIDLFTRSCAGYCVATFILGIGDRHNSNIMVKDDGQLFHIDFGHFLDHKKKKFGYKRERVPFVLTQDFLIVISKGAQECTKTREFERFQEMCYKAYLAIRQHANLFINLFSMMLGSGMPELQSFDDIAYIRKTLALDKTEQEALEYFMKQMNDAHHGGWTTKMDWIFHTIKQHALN

[2] = AUC(infinity) in BALB/c mouse at 10 mg/kg, po measured for 8 hrs; type: ADME, organism-based; design: route oral, time 8 hrs, dose 10 mg/kg; conditions: in vivo
Procedure, shortened: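 BALB/c mice dosed I.V. or P.O. at the stated dose; plasma levels followed for 8 h. Parameters from noncompartmental analysis: AUC (h.ng/ml), T1/2 (h), Cl (L/h/Kg), Vd (L/Kg), Cmax (ng/ml), Tmax (h).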

[3] = Inhibition of PI3K/mTOR in human MCF7 cells assessed as reduction of P70S6K phosphorylation at Thr389 residue measured after 3 hrs by western blot assay; type: cell-based; conditions: MCF7, 3 h
Procedure, shortened: (§2)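 MCF7 cells treated for 3 h across a dose range, washed and lysed with phosphatase and protease inhibitors. Lysates run on 10% SDS-PAGE and blotted, antibodies incubated overnight at 4 °C.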

Cytochrome P450 2C19 = Cytochrome P450 2C19 (Homo sapiens, UniProt P33261); assay: Inhibition of CYP2C19 (unknown origin) using LuciferinH-EG as substrate at 10 uM preincubated with enzyme and substrate for 5 mins followed by addition of NADPH regeneration system and measured after 60 mins by luminescence method; type: ADME
Procedure, shortened: (§3)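 P450-Glo luminescence assays with these substrates: Luciferin-ME (CYP1A2), Luciferin-PPXE (CYP3A4), Luciferin-H (CYP2C9), LuciferinH-EG (CYP2C19), Luciferin-ME-EG (CYP2D6). Compounds run in 1/3 serial dilutions from 10 µM in 0.5% DMSO with enzyme and substrate. After 5 min preincubation, NADPH regeneration reagent added; 60 min at 37 °C, then detection reagent for 30 min. Background subtracted.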

[4] = Inhibition of PI3K/mTOR in human MCF7 cells assessed as reduction of S6 phosphorylation at Ser235/236 residue measured after 3 hrs by western blot assay; type: cell-based; conditions: MCF7, 3 h; procedure, shortened: as §2
PI3K p110 beta/p85 alpha = PI3K p110 beta/p85 alpha (Homo sapiens, UniProt P42338); assay: Inhibition of human p110beta/p85alpha using PIP2 as substrate in presence of ATP measured by HTRF assay; type: protein-complex assay
PI3K p110 beta/p85 alpha, sequence (P27986 whole entry): as the sequence (P27986 whole entry) above
PI3K p110 beta/p85 alpha, sequence (P42338 whole entry): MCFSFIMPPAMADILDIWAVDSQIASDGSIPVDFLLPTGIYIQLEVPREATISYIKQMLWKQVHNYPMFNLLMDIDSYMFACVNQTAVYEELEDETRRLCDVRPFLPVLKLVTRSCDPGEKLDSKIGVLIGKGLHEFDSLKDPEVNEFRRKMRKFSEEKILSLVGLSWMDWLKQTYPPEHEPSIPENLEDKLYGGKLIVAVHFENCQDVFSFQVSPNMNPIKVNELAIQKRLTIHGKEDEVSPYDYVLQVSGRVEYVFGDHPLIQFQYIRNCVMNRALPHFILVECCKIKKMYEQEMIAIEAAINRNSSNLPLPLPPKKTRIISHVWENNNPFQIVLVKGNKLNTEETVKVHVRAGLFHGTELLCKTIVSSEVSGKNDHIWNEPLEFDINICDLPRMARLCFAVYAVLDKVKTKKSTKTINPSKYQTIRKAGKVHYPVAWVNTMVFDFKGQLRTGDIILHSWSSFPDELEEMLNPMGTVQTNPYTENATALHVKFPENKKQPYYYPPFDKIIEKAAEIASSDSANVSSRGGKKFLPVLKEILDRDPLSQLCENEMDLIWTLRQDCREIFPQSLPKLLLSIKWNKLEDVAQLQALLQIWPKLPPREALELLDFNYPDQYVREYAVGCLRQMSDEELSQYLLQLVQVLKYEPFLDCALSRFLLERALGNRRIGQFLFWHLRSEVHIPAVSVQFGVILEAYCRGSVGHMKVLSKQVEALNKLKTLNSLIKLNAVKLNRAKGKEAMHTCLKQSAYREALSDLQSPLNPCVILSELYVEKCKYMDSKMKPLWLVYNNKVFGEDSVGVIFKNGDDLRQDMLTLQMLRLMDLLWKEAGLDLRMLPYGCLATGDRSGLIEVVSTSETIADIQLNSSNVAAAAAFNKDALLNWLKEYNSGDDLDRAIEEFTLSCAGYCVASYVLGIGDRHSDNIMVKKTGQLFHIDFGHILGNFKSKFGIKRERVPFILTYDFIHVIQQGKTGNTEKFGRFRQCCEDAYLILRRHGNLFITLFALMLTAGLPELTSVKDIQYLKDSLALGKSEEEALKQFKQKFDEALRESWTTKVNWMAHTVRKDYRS

Homo sapiens = organism: Homo sapiens; assay: Selectivity ratio of Ki for human p110beta/p85alpha to Ki for human p110alpha/p85alpha using PIP2 as substrate in presence of ATP
Procedure, shortened: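 Ki from a PI3-kinase HTRF assay run per manufacturer. Enzyme levels: p110α/p85α and p110δ/p85α 100 pM, p110β/p85α 500 pM, p110γ 4 nM. ATP at 50× KM: 200 μM (α, δ), 250 μM (β), 100 μM (γ). PIP2 10 μM. Activity normalized to no-compound control. Ratio is the isoform Ki over the α Ki.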

HCT-116 = assay: Growth inhibition of human HCT-116 cells harboring mutated p110alpha measured after 72 hrs by Cell titre Glo-luminiscence cell viability assay; type: functional; procedure, shortened: as §1
HT-29 = assay: Growth inhibition of human HT-29 cells harboring mutated p110alpha measured after 72 hrs by Cell titre Glo-luminiscence cell viability assay; type: functional; procedure, shortened: as §1
Cytochrome P450 3A4 = Cytochrome P450 3A4 (Homo sapiens, UniProt P08684); assay: Inhibition of CYP3A4 (unknown origin) using Luciferin-PPXE as substrate at 10 uM preincubated with enzyme and substrate for 5 mins followed by addition of NADPH regeneration system and measured after 60 mins by luminescence method; type: ADME; procedure, shortened: as §3
Cytochrome P450 2C9 = Cytochrome P450 2C9 (Homo sapiens, UniProt P11712); assay: Inhibition of CYP2C9 (unknown origin) using Luciferin-H as substrate at 10 uM preincubated with enzyme and substrate for 5 mins followed by addition of NADPH regeneration system and measured after 60 mins by luminescence method; type: ADME; procedure, shortened: as §3
[5] = target: Phosphatidylinositol 4,5-bisphosphate 3-kinase catalytic subunit gamma isoform (Homo sapiens, UniProt P48736); assay: Inhibition of human p110gamma using PIP2 as substrate in presence of ATP measured by HTRF assay
Procedure, shortened: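 HTRF PI3-kinase assay with PIP2 at 10 µM. Enzyme and ATP levels (ATP at 50× KM): p110α/p85α 100 pM with 200 µM ATP; p110δ/p85α 100 pM with 200 µM ATP; p110β/p85α 500 pM with 250 µM ATP; p110γ 4 nM with 100 µM ATP. Activity normalized to no-compound control, variable-slope sigmoidal fit. Two independent experiments in duplicate.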

MCF7 = assay: Growth inhibition of human MCF7 cells harboring mutated p110alpha measured after 72 hrs by Cell titre Glo-luminiscence cell viability assay; type: functional; procedure, shortened: as §1
[6] = target: PI3-kinase p110-alpha/p85-alpha (Homo sapiens, UniProt P42336, H1047R); assay: Inhibition of p110alpha H1047R mutant/p85alpha (unknown origin) using PIP2:3PS lipid kinase as substrate in presence of ATP measured by ADP-Glo lipid kinase assay; type: protein-complex assay
Procedure, shortened: (§4)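 Lipid kinase assay with PIP2:3PS substrate held at 3.25 µM. Activity normalized to no-compound control for each enzyme and fitted to a variable-slope sigmoidal dose-response curve.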

[7] = target: Voltage-gated inwardly rectifying potassium channel KCNH2 (Homo sapiens, UniProt Q12809); assay: Inhibition of human ERG by fluorescence polarization assay
Procedure, shortened: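 Predictor h-ERG membrane preparations (sonicated) incubated with test compound dilutions and fluorescent tracer (working 4X tracer at 4 nM) at room temperature for ≥1 h. Read-out by fluorescence polarization, ex 530/25, em 590/35.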

[8] = Metabolic stability in mouse liver microsomes assessed as parent compound remaining in presence of NADPH regenerating system at 0.5 uM measured after 15 mins by LC-MS/MS analysis; type: ADME, Microsome; conditions: read-out: Stabilty
Procedure, shortened: (§5)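 Human, mouse or rat liver microsomes at 0.5 mg/ml protein with compound at 0.5 µM and NADPH-regenerating system, 37 °C with shaking. Control wells contain 0.1 M potassium phosphate instead of the regenerating system. Reaction stopped with acetonitrile/0.1% formic acid, centrifuged, supernatant analyzed by LC-MS/MS. Result is percent parent compound remaining.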

[9] = target: PI3-kinase p110-alpha/p85-alpha (Homo sapiens, UniProt P42336, E542K); assay: Inhibition of p110alpha E542K mutant/p85alpha (unknown origin) using PIP2:3PS lipid kinase as substrate in presence of ATP measured by ADP-Glo lipid kinase assay; type: protein-complex assay; procedure, shortened: as §4
PI3-kinase p110-alpha/p85-alpha (Homo sapiens, UniProt P42336, E542K), sequence (P42336 whole entry E542K, looked up): as the sequence (P42336 whole entry) above, with E542K counted along it

[10] = Metabolic stability in rat liver microsomes assessed as parent compound remaining in presence of NADPH regenerating system at 0.5 uM measured after 15 mins by LC-MS/MS analysis; type: ADME, Microsome; conditions: read-out: Stabilty; procedure, shortened: as §5
[11] = Inhibition of PI3K/mTOR in human MCF7 cells assessed as reduction of AKT phosphorylation at Ser473 residue measured after 3 hrs by western blot assay; type: cell-based; conditions: MCF7, 3 h; procedure, shortened: as §2

COc1ncc2cc1NS(=O)(=O)c1cccc(c1)C(=O)NCc1cncc(c1)-c1cnc3ccc-2cn13
GI50 (SK-OV-3): 18.9 nM | Ki [1]: 0.16 nM | AUC(0-inf) [2]: 4480 ng·h/mL | EC50 [3]: 0.92 nM | IC50 (Cytochrome P450 2C19): > 30000 nM | EC50 [4]: 0.84 nM | Ki (PI3K p110 beta/p85 alpha): 0.94 nM | Selectivity ratio (Homo sapiens): 6 | GI50 (HCT-116): 22.8 nM | GI50 (HT-29): 8.2 nM | IC50 (Cytochrome P450 3A4): > 30000 nM | IC50 (Cytochrome P450 2C9): > 30000 nM | Ki [5]: 0.98 nM | GI50 (MCF7): 7 nM | Ki [6]: 0.1 nM | IC50 [7]: > 30000 nM | remaining at 0.25 h, 0.5 µM [8]: 97% | Ki [9]: 0.27 nM | remaining at 0.25 h, 0.5 µM [10]: 100% | EC50 [11]: 0.46 nM
